Measurements from ChEMBL document CHEMBL1157805, “Virtual screening, selection and development of a benzindolone structural scaffold for inhibition of lumazine synthase” (Bioorg Med Chem, 2010).

Tests used:
[1] = target: T1, 6,7-dimethyl-8-ribityllumazine synthase (Mycobacterium tuberculosis, UniProt P9WHE9); test: Inhibition of Mycobacterium tuberculosis recombinant lumazine synthase at enzyme-inhibitor complex state after 30 mins by fluorescence assay
Method in brief: (§1)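 Recombinant M. tuberculosis lumazine synthase (2 μM) in 100 mM Tris-HCl pH 7.0, 100 mM NaCl, 5 mM DTT, 2% DMSO. Dihydroxybutanone phosphate was fixed at 100 μM, pyrimidinedione substrate varied 3–100 μM, and inhibitor 0–200 μM. Reactions were started with the pyrimidinedione substrate. Lumazine formation was read at 408 nm for 30 min at 27 °C. Velocity–substrate data were fitted by nonlinear regression to alternative inhibition models.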

[2] = target: T1, 6,7-dimethyl-8-ribityllumazine synthase; test: Inhibition of Mycobacterium tuberculosis recombinant lumazine synthase at enzyme-substrate-inhibitor complex state after 30 mins by fluorescence assay; method in brief: as §1
[3] = Inhibition of Mycobacterium tuberculosis recombinant riboflavin synthase at enzyme-substrate-inhibitor complex state after 30 mins by fluorescence assay
Method in brief: (§2)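 Recombinant M. tuberculosis riboflavin synthase (1 μM) in 100 mM Tris-HCl pH 7.0, 100 mM NaCl, 5 mM DTT, 2% DMSO. 6,7-Dimethyl-8-ribityllumazine substrate was varied 3–60 μM and inhibitor 0–200 μM. Reactions were started with substrate. Riboflavin formation was monitored at 470 nm for 30 min at 27 °C. Velocity–substrate data for all inhibitor levels were fitted by nonlinear regression to alternative inhibition models.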

[4] = Inhibition of Mycobacterium tuberculosis recombinant riboflavin synthase at […] state after 30 mins by fluorescence assay; method in brief: as §2

T1 sequence (P9WHE9 whole entry): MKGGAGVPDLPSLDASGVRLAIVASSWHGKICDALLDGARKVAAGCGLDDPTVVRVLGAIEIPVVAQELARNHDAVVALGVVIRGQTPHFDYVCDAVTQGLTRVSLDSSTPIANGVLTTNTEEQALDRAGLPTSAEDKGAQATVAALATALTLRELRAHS

Row | SMILES | Ki [1] [µM] | Ki [2] [µM] | Ki [3] [µM] | Ki [4] [µM]
1 | CCOC(=O)C(=O)Nc1c(Cl)[nH]c(=O)[nH]c1=O | 832 | – | – | –
2 | O=C1Nc2ccc(S(=O)(=O)NCCCCCCOP(=O)(O)O)c3cccc1c23 | – | 723 | 898 | 9.8
3 | O=C1Nc2ccc(S(=O)(=O)NCCOP(=O)(O)O)c3cccc1c23 | 260 | – | – | –
4 | O=C1Nc2ccc(S(=O)(=O)NCCCCC(F)(F)P(=O)(O)O)c3cccc1c23 | 832 | 518 | > 1000 | 4.1
5 | O=C1Nc2ccc(S(=O)(=O)NCCCOP(=O)(O)O)c3cccc1c23 | 99 | – | – | –
6 | O=C1Nc2ccc(S(=O)(=O)NCCCCOP(=O)(O)O)c3cccc1c23 | 38 | – | – | –
7 | O=C(O)CNS(=O)(=O)c1ccc2c3c(cccc13)C(=O)N2 | 70 | – | – | –
